Reference: ChEMBL document CHEMBL1129031, “Cyclic nitrone free radical traps: isolation, identification, and synthesis of 3,3-dimethyl-3,4-dihydroisoquinolin-4-ol N-oxide, a metabolite with reduced side effects” (J Med Chem, 1996)

What was measured:
[1] = Compound was tested for brain permeability at 200 mg/kg i.p. after 30 min; assay type: ADME, organism-based; design: dose 200 mg/kg, route intraperitoneal; conditions: in vivo, ip, 0.5 h
Summary of the method: (§1)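 Rats given a single ip dose of 200 mg/kg and killed at 30 or 60 min after dosing. Brains were removed, homogenized and extracted with CHCl₃/MeOH. Brain level is reported as µg/g wet weight.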

[2] = Compound was tested for brain permeability at 200 mg/kg i.p. after 60 min; assay type: ADME, organism-based; design: dose 200 mg/kg, route intraperitoneal; conditions: in vivo, ip, 1 h; summary of the method: as §1
[3] = Lipophilicity expressed as log K'w.; assay type: physicochemical; conditions: reversed-phase HPLC
[4] = In vitro antioxidant activity was measured as IC50, inhibition concentration against neuronal peroxidation.; assay type: functional, Rattus norvegicus
Summary of the method: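 Rat cerebellar granule cells (from 8-day pups, 8-10 days in vitro) in glucose-free Na⁺-free Locke's, pH 7.3. Nitrone was preincubated 30 min, then FeCl₂ added at 100 µM final for 45 min. TBARS measured in the medium, with no-iron background subtracted. IC50 is the concentration inhibiting 50% of iron-induced oxidation.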

Mus musculus [5] = test: (§2) The compound was tested for acute toxicity and activity is expressed as deaths/5 mice after iv (200 mg/kg) administration.; assay type: functional
Summary of the method: (§3)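 Acute toxicity screen in mice given the compound intravenously at 200 mg/kg body weight, five mice per group. Read-out is the survival rate, reported as the number of deaths among the five animals.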

Mus musculus [6] = test: (§4) The compound was tested for acute toxicity and activity is expressed as deaths/5 mice after iv (400 mg/kg) administration.; assay type: functional
Summary of the method: (§5)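 Acute toxicity screen in mice given the compound intravenously at 400 mg/kg body weight, five mice per group. Read-out is the survival rate, reported as the number of deaths among the five animals.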

[7] = In vitro antioxidant activity was measured as IC50, Inhibition concentration against Liposomal peroxidation.; assay type: functional, Glycine max
Summary of the method: (§6)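 Liposomes were made from soybean phosphatidylcholine. Oxidation was initiated and quantitated by the previously described method. Activity is expressed as IC50, the concentration inhibiting lipid peroxidation by 50%.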

[8] = Maintenance of cell viability by the compound was tested in vitro against cerebellar granule cell cultures from 8-day-old-rats; assay type: functional; conditions: Rattus norvegicus
Summary of the method: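 Cerebellar granule cultures from 8-day-old rats were used at 8-10 days in vitro. Cells got nitrone for 30 min, then 100 µM FeCl₂ for 45 min in Na⁺-free Locke's. MEM plus MTT was added for 4 h and the cells lysed in acidic 2-propanol. Read at A570-630, with cell death given relative to no-iron cells. Two separate experiments about 6 months apart.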

Mus musculus [9] = test: as §2; assay type: organism-based; conditions: in vivo; summary of the method: as §3
Mus musculus [10] = test: as §4; assay type: organism-based; conditions: in vivo; summary of the method: as §5
Rattus norvegicus [11] = test: Compound was tested for rat brain permeability at 200 mg/kg i.p. after 30 min; assay type: ADME, organism-based; design: dose 200 mg/kg, route intraperitoneal; conditions: in vivo, ip, 0.5 h; summary of the method: as §1
Rattus norvegicus [12] = test: Compound was tested for rat brain permeability at 200 mg/kg i.p. after 60 min; assay type: ADME, organism-based; design: dose 200 mg/kg, route intraperitoneal; conditions: in vivo, ip, 1 h; summary of the method: as §1
[13] = In vitro antioxidant activity was measured as IC50, Inhibitory concentration against Liposomal peroxidation.; assay type: functional, Glycine max; summary of the method: as §6

| Structure (SMILES) | Brain level [1] [µg/g] | Brain level [2] [µg/g] | Log k'w [3] | IC50 [4] [µM] | Toxicity (Mus musculus [5]) | Toxicity (Mus musculus [6]) | IC50 [7] [µM] | IC50 [8] [µM] | Toxicity (Mus musculus [9]) | Toxicity (Mus musculus [10]) | Brain level (Rattus norvegicus [11]) [µg/g] | Brain level (Rattus norvegicus [12]) [µg/g] | IC50 [13] [µM] |
| --- | --- | --- | --- | --- | --- | --- | --- | --- | --- | --- | --- | --- | --- |
| CC1(C)Cc2ccccc2C=[N+]1[O-] | 109 | 77 | 1.9 | 307 | 0 | 5 | 1670 |  |  |  |  |  |  |
| CC(=O)OC1c2ccccc2C=[N+]([O-])C1(C)C (centres undefined) |  |  | 1.95 | 839 |  |  | 2090 | 660 | 0 | 0 |  |  |  |
| CC1(C)C(O)c2ccccc2C=[N+]1[O-] (centres undefined) | 142 | 127 | 0.91 | 1900 | 0 | 0 | 5500 | 1500 |  |  |  |  |  |
| O=C1c2ccccc2C=[N+]([O-])C12CCCCC2 |  |  | 2.6 | 37 |  |  | 27 | 39 | 0 | 5 |  |  |  |
| [O-][N+]1=Cc2ccccc2C(O)C12CCCC2 (centres undefined) |  |  | 1.67 | 771 |  |  | 1040 | 817 | 0 | 0 |  |  |  |
| CC1(C)C(=O)c2ccccc2C=[N+]1[O-] |  |  | 1.65 | 830 |  |  | 940 | 882 | 0 | 1 | 103 | 67 |  |
| O=C1c2ccccc2C=[N+]([O-])C12CCCC2 |  |  | 2.05 | 102 |  |  | 157 |  | 0 | 4 |  |  |  |
| CC(C)(C)/[N+]([O-])=C/c1ccccc1 |  |  |  | 2580 | 1 | 4 |  | 2600 |  |  | 51 | 38 | 14300 |
| [O-][N+]1=Cc2ccccc2C(O)C12CCCCC2 (centres undefined) |  |  | 2.1 | 520 |  |  | 539 | 588 | 0 | 0 |  |  |  |
